This excerpt belongs to a sample that is enriched for hits.
CHOP UPR activ – apoptotic UPR (CHOP) activation | activation, % at 10 µM | AID 449763 | 330,000 compounds, 0.34% hits | CHO-CHOP luciferase reporter, luminescence; percent of tunicamycin response over DMSO baseline;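 active = at 10 µM dose, activation of 40% or more, normalized to positive control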;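 note: 100% = tunicamycin at 10 µg/mL and 0% = DMSO alone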
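measured by = luciferase luminescence | assay system = CHO-CHOP cells, stable luciferase reporter of PERK-eIF2a-CHOP signalling | amount = 500 reporter cells seeded per well | timing = 6 h compound exposure at 37 °C after overnight seeding | controls = positive tunicamycin 10 µg/mL, negative DMSO alone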
T cruzi inh – T. cruzi replication inhibition; 300,000 compounds, 1.4% hits; T. cruzi beta-gal in NIH3T3, luminescence, 90 h; inhibition, % (concentration not given with the values); AID 1885;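 active = mean inhibition across valid replicates above about 55%, limit read from the data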;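 note: signal also drops with host cell toxicity which is not excluded here; 0% = plate median of DMSO wells and 100% = zero luminescence signal; higher percent means less beta-gal luminescence so fewer parasites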
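System – NIH/3T3 host cells with β-galactosidase reporter T. cruzi · Doses – single 50 nL compound addition per well in DMSO · Reagent – 5000 T. cruzi trypomastigotes/well · Medium – Low-serum DMEM with 2% FBS · Timing – ≥90 h infection period, 3 h prior cell attachment · Evaluation – parasite load inhibition, % · Technique – GalScreen luminescence, 60 min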
CHOP inh – inhibitors of CHOP induction in ER stress response; CHO-K1 CHOP-promoter luciferase, tunicamycin-induced, 15-18 h; inhibition, % at 10 µM; 220,000 compounds, 3.8% hits; AID 2732;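 active = compounds that reduced the stress-induced luciferase reporter signal by more than about 70% of percent inhibition, limit read from the data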;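 note: 0% = tunicamycin plus vehicle and 100% = wells without tunicamycin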
Lmaj promast – Leishmania major promastigote growth inhibition. AID 1063. inhibition, % at 10 µM. 200,000 compounds, 9% hits. Leishmania major promastigotes, resazurin fluorescence viability; in the data active = inhibition above about 50%;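 note: promastigotes grown with compound for 44 hours at 28 °C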
XBP1 UPR activ – adaptive UPR (XBP1) activation; AID 463104; CHO-XBP1 luciferase reporter, IRE1-XBP1 UPR activation, luminescence; percent of tunicamycin response, DMSO as zero; activation, % at 20 µM; 330,000 compounds, 0.33% hits;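 active = versus positive control, 20 µM dose yields 30% or more activation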;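 note: 100% = tunicamycin at 10 µg/mL and 0% = DMSO only wells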
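Material: CHO-XBP1 cells stably carrying IRE1-XBP1-driven luciferase reporter / Amount: 1000 cells per well / Compound: 20 µM, 1% DMSO / Times: 6 h treatment, 37 °C / Detection: luciferase luminescence / Measure: % activation of reporter signal versus tunicamycin and DMSO controls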
Dynein transport – blocks dynein driven cargo transport along microtubules | 3617.4 mouse cells, GR-EGFP nuclear translocation imaging; test concentration mostly 20 µM; stimulated with dexamethasone, 1 µM; hits give low values | z-score, hits read low | 220,000 compounds, 0.47% hits | AID 1381;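 active = plate z-score of nuclear minus cytoplasmic receptor signal below a set negative limit, without overly bright fluorescence or cell loss, cut at about -3.5 in these data, passing the limit was not always enough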;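 note: z-score of nuclear minus cytoplasmic ring GR-EGFP intensity difference per well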
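medium = tetracycline-free induction medium containing charcoal-stripped FBS | probe or stimulus = dexamethasone, 1.0 µM final | timing = 48 h induction, then 1 h compound, then 30 min agonist, 37 °C | detection = automated 10x imaging of fixed Hoechst-stained cells | read-out basis = nuclear versus cytoplasmic GR-EGFP signal, averaged per well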
Lmaj promast 1uM – blocks Leishmania major promastigote growth at 1 uM, repeat screen | shares compounds with Lmaj promast | L. major promastigote growth, resazurin fluorescence, 48 h | inhibition, % at 1 µM | 1,100 compounds, 13% hits | AID 1258;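 active = inhibition above about 50% in both repeat tests, limit read from the data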
The depositor's hits bear a star; ? = inconclusive; . = no result shown.

SMILES	CHOP UPR activ	T cruzi inh	CHOP inh	Lmaj promast	XBP1 UPR activ	Dynein transport	Lmaj promast 1uM
CCCOP(=O)(OCCC)c1c([N+](=O)[O-])cc(C(F)(F)F)cc1[N+](=O)[O-]	2.8	-10.1	45.0	53.6*	-4.8	-2.97	0.6
O=C(NCCN1CCOCC1)c1cccc(NS(=O)(=O)c2ccc(Br)cc2)c1	-0.9	-1.0	.	.	-0.8	.	.
Cc1cc2nc3c(nc2cc1C)C1(C(=O)N(C)C)CCC3(C)C1(C)C (stereo unspecified)	1.3	-0.1	12.1	93.6*	0.3	0.209	-11.0
COc1ccccc1/C=C/CN1CCCC(CO)(Cc2cccc(Cl)c2)C1 (stereo unspecified)	-2.5	31.8	42.3	82.3*	-0.8	-1.11	42.2
O=C(CSC1=NCCN1)NC12CC3CC(CC(C3)C1)C2	-2.6	9.1	-8.0	100.3*	1.2	-0.707	-4.7
CCN(CC)CCOc1cc2c(nn1)Oc1ccccc1N2C	0.7	1.9	37.3	100.5*	0.8	3.63	8.5
COc1ccccc1N1CCN(CCN(C(=O)c2ccc(I)cc2)c2ccccn2)CC1	.	.	12.0	.	.	.	.
O=C(Nc1nc(-c2ccccc2)cs1)c1ccc(N2CCOCC2)c([N+](=O)[O-])c1	0.4	55.2*	78.7*	98.2*	-3.1	-0.435	14.0
COc1cccc(C(=O)/C=C/Nc2ccc(NC(C)=O)cc2)c1	1.8	-10.5	-16.4	-11.8	0.7	0.762	.
O=C(O)c1ccc2c3c(ncnc13)-c1ccccc1C2=O	1.6	-10.4	44.7	98.2*	1.4	1.12	0.1
C=CCNc1oc(/C=C/c2ccccc2)nc1C#N	3.2	1.6	-20.8	2.2	3.9	-0.424	.
Cc1ccc(C)c(N2CCN(C(=O)c3ccc(CSc4nc5ccncc5[nH]4)cc3)CC2)c1	4.2	53.0	72.0*	89.1*	1.0	0.0422	?
CN1CCN(NC(=O)c2cc(-c3ccc(Cl)s3)nc3ccccc23)CC1	1.1	11.9	.	.	1.3	.	.
Cn1cccc1Cc1nnc(SCC(=O)Nc2ccc(F)cc2)n1CCc1ccccc1	-0.4	11.6	24.4	56.2*	-0.4	-0.0742	-8.6
Cc1ccc2c(c1)C1CN(C)CCC1N2C(=S)NC(=O)c1ccc(Br)cc1 (stereo unspecified)	3.8	64.5*	-26.3	99.3*	2.5	0.548	-6.8
Nc1ccc2nc(SCc3ccc([N+](=O)[O-])cc3)sc2c1	4.3	12.0	25.2	68.6*	-1.7	-0.244	11.3
CCCNC(=S)NCc1ccc(Cl)cc1	2.6	-2.6	14.7	-7.3	0.2	-0.526	.
COc1cccc(OCC(=O)Nc2ccccc2C(=O)Nc2ccc(C(=O)O)cc2)c1	3.0	4.5	.	.	-5.7	.	.
CN(c1ccccc1)S(=O)(=O)c1cc(C(=O)N2CCN(c3ccccn3)CC2)ccc1Cl	-2.0	8.2	11.1	90.5*	-1.3	-0.397	-0.5
Cc1ccc(S(=O)(=O)NC(N)=NCCc2ccc(Cl)cc2)cc1C	1.5	7.5	40.2	51.5*	-2.5	-0.136	-20.4
O=C(CSc1nc(=O)n2ccccc2n1)NC1CCCCC1	-0.8	-4.1	.	.	-0.9	.	.
c1ccc(-c2nc3nonc3nc2-c2ccccc2)cc1	0.9	2.3	84.9*	84.0*	2.7	0.251	-17.2
O=C(O)CC(NC(=S)NCc1ccccc1)C(=O)O (stereo unspecified)	1.0	.	-9.2	80.2*	0.7	-2.84	3.9
COCCCNC(=O)COc1ccc(Br)cc1Cl	4.5	-4.0	-48.1	42.5	2.9	-0.51	.
COc1ccc2cc3[n+](cc2c1OC)CCc1cc2c(cc1-3)OCO2	-0.7	51.7	-1.3	99.6*	-6.2	-0.481	76.4*
SMILES	CHOP UPR activ	T cruzi inh	CHOP inh	Lmaj promast	XBP1 UPR activ	Dynein transport	Lmaj promast 1uM
COc1ccc(C(=O)OC2CCCCC2CN(C)C)cc1 (stereo unspecified)	-1.3	20.3	.	.	6.6	.	.
CCCNC(=O)c1onc(CSc2ccc(Cl)cc2)c1C(=O)NC(C)C	-2.2	1.8	.	.	-0.4	.	.
C=CCN1C(=O)/C(=C/C=C2/N(CC)c3ccc(S(=O)(=O)N(C)C)cc3N2CC)SC1=S	-3.3	25.3	-9.4	3.3	-1.9	-0.78	.
Cn1c(=O)c2c(nc(SCc3nn[nH]n3)n2Cc2ccccc2F)n(C)c1=O	.	-13.5	-3.1	3.6	.	1.31	.
CCOc1ccccc1N(C(=O)Nc1cccc(Cl)c1)C1=NC(C)CS1 (stereo unspecified)	0.0	-15.9	21.4	81.2*	1.6	-0.311	7.2
CCc1ccc(S(=O)(=O)n2c(C)nc3ccccc32)cc1	1.7	-5.1	.	.	-3.0	.	.
COc1cc(/C=N/n2cnnc2)ccc1OCCOc1ccccc1	0.7	5.8	10.1	37.2	-3.9	-0.598	.
CCc1ccc(/C=C2\CN(CC)Cc3c2nc2ccccc2c3C(=O)O)cc1	-2.3	-10.7	-23.1	53.9*	-1.2	1.28	-18.7
Cc1cccc(C(C)C)c1NC(=O)c1cc2ccccc2o1	0.0	15.3	.	.	-1.1	.	.
O=C(C1CCC(CNc2nc(=S)[nH]c3ccccc23)CC1)N1CCN(c2ccccn2)CC1 (stereo unspecified)	5.4	-26.3	25.0	99.5*	2.7	-0.144	38.5
COc1ccc(OC)c(C(=O)/C=C/c2ccccc2C(F)(F)F)c1	9.7	33.7	9.6	75.0*	2.6	-2	-8.8
Cc1cc(C(=O)CSc2cccc[n+]2[O-])c(C)n1-c1ccccc1	-0.2	-7.2	-5.7	1.9	-4.9	0.0938	.
CCn1cc(C(=O)O)c(=O)c2cc(OC)ccc21	1.8	-33.9	-17.9	-8.2	-2.1	-1.32	.
Cc1nc(Oc2ccccc2)c2ccccc2n1	-1.2	4.4	16.8	56.6*	-1.4	-0.663	-4.7
CN(C)CCCN1C(=O)CSC1c1ccccc1 (stereo unspecified)	-1.7	-8.2	29.1	-1.4	0.0	0.883	.
CCCCN1C2CCCC1CC(NC(=O)C1CCCCC1)C2 (stereo unspecified)	-2.0	20.9	-20.9	87.6*	0.1	0.168	-7.7
O=C1c2ccccc2CCCC12N=NCC2c1cccc2ccccc12 (stereo unspecified)	-0.8	?	65.4	52.6*	0.8	-0.327	6.9
OCCC1CN(Cc2cccc(C(F)(F)F)c2)CCN1Cc1ccccc1 (stereo unspecified)	-0.1	54.7*	-3.6	80.3*	0.3	-0.119	?
CCOC(=O)c1c(-c2ccc(F)cc2)csc1NC(=O)CCN1CCOCC1	-0.3	5.9	12.2	93.5*	0.0	-0.65	77.4*

From PubChem BioAssay
